Assay results as given in ChEMBL document CHEMBL2021803, “Antitumor agents. 289. Design, synthesis, and anti-breast cancer activity in vivo of 4-amino-2H-benzo[h]chromen-2-one and 4-amino-7,8,9,10-tetrahydro-2H-benzo[h]chromen-2-one analogues with improved water solubility” (J Nat Prod, 2012).
Values after ≈ are worked out from the molar mass of the structure shown. Values belong to the compound of their own block, whether it stands above or below them. Active and inactive are the calls of the source. No cut-off for these calls is given here.

Legend:
[1] = tested on: DU-145; assay: Cytotoxicity against human DU145 cells after 72 hrs by SRB assay; format: functional, cell-based
[2] = tested on: A549; assay: Cytotoxicity against human A549 cells after 72 hrs by SRB assay; format: functional, cell-based
[3] = tested on: KB; assay: Cytotoxicity against human KB cells after 72 hrs by SRB assay; format: functional, cell-based
[4] = tested on: SK-BR-3; assay: Cytotoxicity against human SKBR3 cells after 72 hrs by SRB assay; format: functional, cell-based
[5] = Cytotoxicity against human KBVIN cells after 72 hrs by SRB assay; format: functional, cell-based
[6] = tested on: Mus musculus; assay: Reduction in ductal branching in wild type mouse mammary gland at 0.1 mg, ip administered daily for 10 days by immunostaining technique; format: functional, organism-based; parameters: scale not given: the % may be the effect or the level left; conditions: in vivo, 240 h
Procedure, shortened: (§1)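 Three-month-old wild-type or Brca1/p53 Cre mutant mice (mixed C57BL/6 × 129/Sv) given 0.1 mg i.p. daily (DMSO stock […] diluted in 40% PEG and 0.9% NaCl at dosing); vehicle controls. Fourth-pair mammary glands whole-mounted, Carnoy's fixed 3 h, Carmine alum stained overnight. Branching points counted in three random areas totaling about 2 mm².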

[7] = tested on: Mus musculus; assay: Reduction in ductal branching in Brca/p53 mutant mouse mammary gland at 0.1 mg, ip administered daily for 10 days by immunostaining technique; format: functional; parameters: scale not given: the % may be the effect or the level left; conditions: in the assay text read “Carmine alum whole-mount staining” for “immunostaining technique”; procedure, shortened: as §1
[8] = tested on: Mus musculus; assay: Induction of apoptosis in wild type mouse mammary gland assessed as increase in cleaved caspase-3 at 0.1 mg, ip administered daily for 10 days by immunohistochemical staining method relative to vehicle-treated control; format: organism-based; conditions: in vivo, 240 h
Procedure, shortened: (§2)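 Wild-type or Brca1/p53 Cre mutant mice (C57BL/6 × 129/Sv), three months old, dosed i.p. daily with 0.1 mg in DMSO/40% PEG/0.9% NaCl (10:30:60 μL), made fresh; vehicle controls. Mammary glands fixed in 4% paraformaldehyde at 4 °C overnight, paraffin-embedded, cut into 5-μm sections. Retrieval by boiling in citrate pH 6.0, then rabbit polyclonal anti-cleaved caspase-3. Read as percentage of positive cells per duct.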

[9] = tested on: Mus musculus; assay: Induction of apoptosis in Brca/p53 mutant mouse mammary gland assessed as increase in cleaved caspase-3 at 0.1 mg, ip administered daily for 10 days by immunohistochemical staining method relative to vehicle-treated control; format: functional; procedure, shortened: as §2
[10] = tested on: Mus musculus; assay: Reduction in ductal branching in Brca/p53 mutant mouse at 0.1 mg, ip administered daily for 10 days; format: functional, organism-based; procedure, shortened: as §1
[11] = Solubility of the compound in water; format: physicochemical
[12] = tested on: Mus musculus; assay: Antiproliferative activity of wild type mouse mammary epithelial cells assessed as reduction in DNA synthesis at 0.1 mg, ip administered daily for 10 days by BrdU-based immunostaining method; format: organism-based, Epithelial cell; conditions: in vivo, 240 h
Procedure, shortened: (§3)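 Three-month-old mice (C57BL/6 × 129/Sv mixed background; wild-type or Brca1/p53 Cre mutant) dosed i.p. daily, 0.1 mg in 10 μL of […] DMSO stock plus 30 μL 40% PEG and 60 μL 0.9% NaCl, made fresh; vehicle controls. Paraffin sections, citrate pH 6.0 microwave retrieval 20 min, anti-BrdU 1:1000, ABC detection; BrdU-positive cells averaged over 15 ducts.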

[13] = tested on: Mus musculus; assay: Antiproliferative activity of Brca/p53 mutant mouse mammary epithelial cells assessed as reduction in DNA synthesis at 0.1 mg, ip administered daily for 10 days by BrdU-based immunostaining method; format: functional, Epithelial cell; parameters: scale not given: the % may be the effect or the level left; procedure, shortened: as §3

SMILES: O=c1cc(NC2CCN(Cc3ccccc3)CC2)c2ccc3c(c2o1)CCCC3 [listing 1 of 2 here]
IC50 ([1]; Homo sapiens, DU-145, 72 h): 5800 nM
IC50 ([2]; Homo sapiens, A549, 72 h): 7000 nM
IC50 ([3]; Homo sapiens, KB, 72 h): 6500 nM
IC50 ([4]; Homo sapiens, SK-BR-3, 72 h): 7700 nM
IC50 ([5]; Homo sapiens, KBVIN, 72 h): 6200 nM

SMILES: Nc1ccccc1Nc1cc(=O)oc2c1ccc1ccccc12 [listing 1 of 2 here]
IC50 ([1]; du-145): 8700 nM
IC50 ([2]; a549): 9100 nM
IC50 ([3]; kb): 8200 nM
IC50 ([4]; sk-br-3): 9500 nM
IC50 ([5]; kbvin): 9000 nM

SMILES: Nc1cccc2c(Nc3cc(=O)oc4c3ccc3ccccc34)cccc12
IC50 ([1]; du-145): 180 nM
IC50 ([2]; a549): 240 nM
IC50 ([3]; kb): 210 nM
IC50 ([4]; sk-br-3): 240 nM
IC50 ([5]; kbvin): 170 nM

SMILES: Nc1cccc(Nc2cc(=O)oc3c2ccc2ccccc23)c1 [listing 1 of 2 here]
IC50 ([1]; Homo sapiens, DU-145, 72 h): 150 nM
IC50 ([2]; Homo sapiens, A549, 72 h): 190 nM
IC50 ([3]; Homo sapiens, KB, 72 h): 120 nM
IC50 ([4]; Homo sapiens, SK-BR-3, 72 h): 150 nM
IC50 ([5]; Homo sapiens, KBVIN, 72 h): 160 nM

SMILES: Nc1ccccc1Nc1cc(=O)oc2c3c(ccc12)CCCC3
IC50 ([1]; Homo sapiens, DU-145, 72 h): 5000 nM
IC50 ([2]; Homo sapiens, A549, 72 h): 5000 nM
IC50 ([3]; Homo sapiens, KB, 72 h): 4900 nM
IC50 ([4]; Homo sapiens, SK-BR-3, 72 h): 5200 nM
IC50 ([5]; Homo sapiens, KBVIN, 72 h): 5200 nM

SMILES: Nc1cccc(Nc2cc(=O)oc3c4c(ccc23)CCCC4)c1 [listing 1 of 2 here]
IC50 ([1]; du-145): 340 nM
IC50 ([2]; a549): 500 nM
IC50 ([3]; kb): 480 nM
IC50 ([4]; sk-br-3): 560 nM
IC50 ([5]; kbvin): 450 nM

SMILES: Nc1cccc(Nc2cc(=O)oc3c2ccc2ccccc23)c1 [listing 2 of 2 here]
IC50 ([1]; du-145): 180 nM
IC50 ([2]; a549): 150 nM
IC50 ([3]; kb): 170 nM
IC50 ([4]; sk-br-3): 240 nM
IC50 ([5]; kbvin): 150 nM

SMILES: O=c1cc(NC2CCN(Cc3ccccc3)CC2)c2ccc3ccccc3c2o1
IC50 ([3]; kb): > 10000 nM
IC50 ([5]; kbvin): 9400 nM

SMILES: Nc1ccccc1Nc1cc(=O)oc2c1ccc1ccccc12 [listing 2 of 2 here]
IC50 ([1]; Homo sapiens, DU-145, 72 h): > 10000 nM
IC50 ([2]; Homo sapiens, A549, 72 h): > 10000 nM
IC50 ([3]; Homo sapiens, KB, 72 h): > 10000 nM
IC50 ([4]; Homo sapiens, SK-BR-3, 72 h): > 10000 nM
IC50 ([5]; Homo sapiens, KBVIN, 72 h): > 10000 nM

SMILES: O=c1cc(NC2CCN(Cc3ccccc3)CC2)c2ccc3c(c2o1)CCCC3 [listing 2 of 2 here]
IC50 ([1]; du-145): 8300 nM
IC50 ([2]; a549): > 10000 nM
IC50 ([3]; kb): 9100 nM
IC50 ([4]; sk-br-3): 9300 nM
IC50 ([5]; kbvin): 8300 nM

Activity [6]: 15%
SMILES: Nc1ccc(Nc2cc(=O)oc3c4c(ccc23)CCCC4)cc1
IC50 ([1]; Homo sapiens, DU-145, 72 h): 53 nM
IC50 ([2]; Homo sapiens, A549, 72 h): 58 nM
IC50 ([3]; Homo sapiens, KB, 72 h): 56 nM
IC50 ([4]; Homo sapiens, SK-BR-3, 72 h): 74 nM
Activity [7]: 70%
IC50 ([5]; Homo sapiens, KBVIN, 72 h): 53 nM
fold change (FC) [8]: 4
fold change (FC) [9]: 4.5

Activity [6]: 15%
solubility [11]: 0.69 µg/mL (≈ 2.17 µM)
SMILES: COc1ccc(Nc2cc(=O)oc3c2ccc2ccccc23)cc1
IC50 ([1]; Homo sapiens, DU-145, 72 h): 110 nM
IC50 ([2]; Homo sapiens, A549, 72 h): 170 nM
IC50 ([3]; Homo sapiens, KB, 72 h): 110 nM
IC50 ([4]; Homo sapiens, SK-BR-3, 72 h): 130 nM
Activity [7]: 75%
IC50 ([5]; Homo sapiens, KBVIN, 72 h): 130 nM
Activity [10]: Active
Activity [12]: Non-toxic
Activity [13]: 55%

SMILES: Nc1cccc(Nc2cc(=O)oc3c4c(ccc23)CCCC4)c1 [listing 2 of 2 here]
IC50 ([1]; Homo sapiens, DU-145, 72 h): 440 nM
IC50 ([2]; Homo sapiens, A549, 72 h): 400 nM
IC50 ([3]; Homo sapiens, KB, 72 h): 440 nM
IC50 ([4]; Homo sapiens, SK-BR-3, 72 h): 480 nM
IC50 ([5]; Homo sapiens, KBVIN, 72 h): 470 nM
